Among the data in ChEMBL document CHEMBL1151206, “Glycosidase-inhibiting pyrrolidines and pyrrolizidines with a long side chain in Scilla peruviana” (J Nat Prod, 2004) are inhibition and IC50 values, retold here.

For test [1], the target named is Alpha-galactosidase (Coffea arabica) (UniProt Q42656). Description: Inhibition of coffee bean alpha-galactosidase at 1000 uM by spectrophotometry. In outline: (§1)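 Commercial enzymes (P. decumbens alpha-L-rhamnosidase at pH 4.5, bovine epididymis alpha-L-fucosidase at pH 5.5, coffee bean alpha-galactosidase at pH 6.5) were incubated with 2 mM p-nitrophenyl glycoside in a 1 mL reaction. The reaction was stopped with 2 mL of 400 mM Na2CO3 and p-nitrophenol was read at 400 nm.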
Chain of Alpha-galactosidase (Coffea arabica) (Q42656 16-378 limits assumed): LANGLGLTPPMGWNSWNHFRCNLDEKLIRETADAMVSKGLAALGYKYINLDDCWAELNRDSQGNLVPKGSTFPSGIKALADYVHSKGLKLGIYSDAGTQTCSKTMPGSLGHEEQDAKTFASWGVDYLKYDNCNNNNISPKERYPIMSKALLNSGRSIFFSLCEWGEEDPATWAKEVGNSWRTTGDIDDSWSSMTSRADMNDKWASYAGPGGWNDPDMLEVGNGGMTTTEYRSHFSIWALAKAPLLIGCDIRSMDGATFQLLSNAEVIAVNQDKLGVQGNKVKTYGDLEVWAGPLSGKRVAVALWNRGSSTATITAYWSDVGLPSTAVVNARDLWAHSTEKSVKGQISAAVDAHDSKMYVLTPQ

The target of test [2] is T1, Beta-mannosidase (Rattus norvegicus) (UniProt Q4FZV0).
T1 sequence (whole entry): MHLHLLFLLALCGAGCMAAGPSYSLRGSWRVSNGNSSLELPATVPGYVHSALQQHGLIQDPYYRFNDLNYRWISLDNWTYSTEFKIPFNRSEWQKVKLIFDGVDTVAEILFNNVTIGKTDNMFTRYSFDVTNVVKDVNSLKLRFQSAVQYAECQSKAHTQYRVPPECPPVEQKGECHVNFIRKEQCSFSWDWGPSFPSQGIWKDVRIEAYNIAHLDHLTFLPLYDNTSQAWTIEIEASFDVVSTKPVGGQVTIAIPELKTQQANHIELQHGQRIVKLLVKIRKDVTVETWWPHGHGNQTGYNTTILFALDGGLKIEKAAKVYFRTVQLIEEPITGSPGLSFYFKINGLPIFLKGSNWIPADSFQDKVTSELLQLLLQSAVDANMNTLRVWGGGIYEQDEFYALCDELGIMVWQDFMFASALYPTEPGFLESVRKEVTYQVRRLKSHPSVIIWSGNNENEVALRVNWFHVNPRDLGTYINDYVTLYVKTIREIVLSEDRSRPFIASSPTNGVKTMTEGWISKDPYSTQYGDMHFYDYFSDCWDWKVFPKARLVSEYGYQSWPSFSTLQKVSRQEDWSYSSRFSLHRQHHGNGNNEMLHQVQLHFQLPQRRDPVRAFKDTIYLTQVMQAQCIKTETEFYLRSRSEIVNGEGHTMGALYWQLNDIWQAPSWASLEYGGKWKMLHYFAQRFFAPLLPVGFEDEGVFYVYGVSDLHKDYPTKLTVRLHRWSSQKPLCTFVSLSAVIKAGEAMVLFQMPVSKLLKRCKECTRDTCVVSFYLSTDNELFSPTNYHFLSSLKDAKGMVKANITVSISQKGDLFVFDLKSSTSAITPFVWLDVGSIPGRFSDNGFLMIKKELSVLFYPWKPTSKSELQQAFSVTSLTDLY
Put plainly: Inhibition of rat epididymis beta-mannosidase at 1000 uM by spectrophotometry.

Test [3] is described as follows: Inhibition of rice alpha-glucosidase by spectrophotometry. Also noted: species or system Oryza sativa.
Test [4] in a line: Inhibition of yeast alpha-glucosidase by spectrophotometry. Also noted: species or system Saccharomyces cerevisiae. Summed up:
(§2)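 Commercial enzyme assayed with the matching p-nitrophenyl glycoside (2 mM) in a 1 mL reaction, at pH 5.0 for the C. saccharolyticum and almond beta-glucosidases, pH 6.8 for bovine liver beta-galactosidase and pH 6.8 for yeast alpha-glucosidase. The reaction was stopped with 2 mL of 400 mM Na2CO3 and released p-nitrophenol was read at 400 nm. IC50 was determined.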

Test [5] is described as follows: Inhibition of Caldocellum saccharolyticum beta-glucosidase by spectrophotometry. Also noted: species or system Caldicellulosiruptor saccharolyticus. In outline:
as §2

Test [6] is described as follows: Inhibition of almond beta-glucosidase by spectrophotometry. Also noted: species or system Prunus dulcis. In outline: as §2
Test [7] addresses T2, Beta-galactosidase (Bos taurus, UniProt Q58D55).
T2 sequence (Q58D55 whole entry): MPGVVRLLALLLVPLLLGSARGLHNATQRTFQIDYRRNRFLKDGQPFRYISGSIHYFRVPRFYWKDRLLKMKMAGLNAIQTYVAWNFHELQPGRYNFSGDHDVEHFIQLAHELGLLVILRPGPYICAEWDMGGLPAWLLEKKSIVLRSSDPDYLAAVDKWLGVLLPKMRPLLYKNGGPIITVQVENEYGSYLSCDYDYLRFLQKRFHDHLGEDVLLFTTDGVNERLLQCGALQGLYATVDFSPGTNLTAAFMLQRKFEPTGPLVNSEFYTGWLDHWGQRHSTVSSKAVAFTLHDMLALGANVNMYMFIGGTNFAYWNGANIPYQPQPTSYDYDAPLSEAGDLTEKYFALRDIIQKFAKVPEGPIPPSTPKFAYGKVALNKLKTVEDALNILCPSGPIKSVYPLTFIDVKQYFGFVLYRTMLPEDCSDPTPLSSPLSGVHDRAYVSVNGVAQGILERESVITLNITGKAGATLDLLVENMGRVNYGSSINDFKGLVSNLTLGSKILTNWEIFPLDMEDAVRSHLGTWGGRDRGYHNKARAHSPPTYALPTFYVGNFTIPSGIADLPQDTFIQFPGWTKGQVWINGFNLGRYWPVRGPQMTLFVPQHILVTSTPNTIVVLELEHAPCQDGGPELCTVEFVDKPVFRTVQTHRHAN
Description: Inhibition of bovine liver beta-galactosidase by spectrophotometry. In outline: as §2

For test [8], the species on record is Rattus norvegicus. Description: Inhibition of rat epididymis beta-galactosidase at 1000 uM by spectrophotometry. In outline:
(§3)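 Enzyme source was rat epididymal fluid purified from epididymis, assayed at pH 5.2 with 2 mM of the relevant p-nitrophenyl glycoside in a 1 mL reaction. The reaction was stopped with 2 mL of 400 mM Na2CO3 and p-nitrophenol was measured at 400 nm.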

Test [9] in a line: Inhibition of rat epididymis alpha-mannosidase by spectrophotometry. In outline: (§4)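 Substrate was the matching p-nitrophenyl glycoside at 2 mM. Penicillium decumbens α-L-rhamnosidase was run at pH 4.5. α-Mannosidase came from purified rat epididymal fluid and was run at pH 5.2. Reactions were stopped with 400 mM Na2CO3, and released p-nitrophenol was read at 400 nm.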
The target in test [10] is T3, Tissue alpha-L-fucosidase (Bos taurus) (UniProt Q2KIM0).
T3 sequence (whole entry): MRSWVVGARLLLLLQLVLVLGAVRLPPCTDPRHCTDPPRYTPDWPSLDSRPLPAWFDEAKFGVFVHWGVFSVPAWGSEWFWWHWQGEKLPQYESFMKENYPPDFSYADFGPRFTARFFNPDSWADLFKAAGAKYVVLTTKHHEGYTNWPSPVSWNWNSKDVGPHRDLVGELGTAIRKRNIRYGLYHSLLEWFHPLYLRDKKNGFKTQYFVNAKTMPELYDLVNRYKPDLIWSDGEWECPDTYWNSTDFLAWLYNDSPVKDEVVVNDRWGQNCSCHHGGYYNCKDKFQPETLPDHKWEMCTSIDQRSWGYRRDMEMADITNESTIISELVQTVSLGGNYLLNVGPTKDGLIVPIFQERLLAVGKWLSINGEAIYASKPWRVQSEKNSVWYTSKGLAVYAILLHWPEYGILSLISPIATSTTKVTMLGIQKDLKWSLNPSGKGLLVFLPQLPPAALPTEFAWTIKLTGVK
Description: Inhibition of bovine epididymis alpha-L-fucosidase at 1000 uM by spectrophotometry. In outline:
as §1

Test [11] in a line: Inhibition of Penicillium decumbens alpha-L-rhamnosidase by spectrophotometry. Summed up:
as §4

For test [12], the target named is T4, Lysosomal acid glucosylceramidase (Homo sapiens) (UniProt P04062).
T4 sequence (whole entry): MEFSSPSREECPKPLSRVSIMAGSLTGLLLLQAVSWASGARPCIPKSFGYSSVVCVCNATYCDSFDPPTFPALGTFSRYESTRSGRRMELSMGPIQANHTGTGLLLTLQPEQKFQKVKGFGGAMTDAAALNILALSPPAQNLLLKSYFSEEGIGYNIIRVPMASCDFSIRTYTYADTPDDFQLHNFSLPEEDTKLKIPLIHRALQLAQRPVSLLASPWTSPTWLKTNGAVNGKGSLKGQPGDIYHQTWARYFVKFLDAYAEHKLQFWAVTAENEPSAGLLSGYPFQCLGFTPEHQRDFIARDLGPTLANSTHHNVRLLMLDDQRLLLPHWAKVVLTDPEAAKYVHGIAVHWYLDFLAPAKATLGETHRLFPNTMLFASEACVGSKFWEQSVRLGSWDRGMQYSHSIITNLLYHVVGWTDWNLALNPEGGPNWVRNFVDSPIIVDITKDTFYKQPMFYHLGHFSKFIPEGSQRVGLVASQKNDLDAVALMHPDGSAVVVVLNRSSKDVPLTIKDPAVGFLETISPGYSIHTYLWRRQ
Description: Inhibition of human placental beta-glucocerebrosidase at 1000 uM by spectrophotometry.

For test [13], the species on record is Rattus norvegicus. Put plainly: Inhibition of rat epididymis alpha-mannosidase at 1000 uM by spectrophotometry. Summed up: as §3
Test [14] deals with Penicillium decumbens. Description: Inhibition of Penicillium decumbens alpha-L-rhamnosidase at 1000 uM by spectrophotometry. In outline: as §1
Test [15] has as its target T5, Lysosomal acid glucosylceramidase (Homo sapiens, UniProt P04062).
T5 sequence (P04062 whole entry): T4 sequence (whole entry)
Put plainly: Inhibition of human placental beta-glucocerebrosidase by spectrophotometry. Summed up:
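Human placental beta-glucocerebrosidase (Ceredase) was assayed at pH 5.5 with 2 mM p-nitrophenyl glycoside substrate in a 1 mL reaction. The reaction was stopped with 2 mL of 400 mM Na2CO3 and released p-nitrophenol was read at 400 nm.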

In test [16] the target is T6, Beta-mannosidase (Rattus norvegicus, UniProt Q4FZV0).
T6 sequence (Q4FZV0 whole entry): T1 sequence (whole entry)
Put plainly: Inhibition of rat epididymis beta-mannosidase by spectrophotometry. Summed up: as §3

Broadly, the inhibition is the share of the control response that was lost under treatment. A high value points to strong suppression. A word on the IC50: it is the concentration needed to halve the response being measured.

As to `CC(O)CC(O)[C@@H]1CC[C@@H]2[C@H](O)[C@H](O)[C@@H](CO)N21` (some centres undefined), the inhibition in test [1], in test [2], in [8], in test [10] and in test [12] was below 50% in each case. Also, the IC50 in test [3] turned out to be 300 µM; in [4] it was 3.6 µM; in test [5] it was 5.1 µM; in [6] it was 9.5 µM; in [7], 830 µM; in test [9], 680 µM. Further, the IC50 in test [11] stood at 180 µM.
Consider `OCC(O)CCCCC(O)CC(O)CCC[C@@H](O)[C@H]1N[C@H](CO)[C@@H](O)[C@@H]1O` (some centres undefined), for which the inhibition in test [1], in [13], in test [14], in test [8] and in test [10] was below 50% in each case. For the same compound, the IC50 was found to be 265 µM in test [3]; 220 µM in [4]; 0.08 µM in [5]; 6.6 µM in test [6]; 970 µM in test [15]; 0.09 µM in test [7]. In addition, the IC50 in test [16] was found to be 9.3 µM.
